From PMC6128401 (Molecular pharmaceutics, 2017)

Key:
[1] = Stability against enzymatic degradation in human serum; type: in vitro ADME
Procedure, shortened: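 The ¹⁷⁷Lu-labelled peptide was incubated in human serum at 37°C and sampled at time points up to 24 h. Proteins were precipitated with acetonitrile (1:1.5) and centrifuged; supernatant was diluted 1:1 with water before HPLC for intact radiopeptide. Half-life came from first-order exponential decay fitting.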

[2] = Renal toxicity: creatinine and urea in serum; type: in vivo, BALB/c nude mice
Procedure, shortened: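 The same treated double-xenografted nude mice (saline, 15 or 30 MBq i.v.; n=5) gave weekly venous blood samples. Serum creatinine and urea were measured with specific kits on a semiautomatic biochemical analyser. Values were compared between treated and control groups over weeks from cell inoculation (week −2) onward.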

[3] = Biodistribution: uptake in normal organs and tissues; type: in vivo, BALB/c nude mice; settings: 30 min p.i.
Procedure, shortened: (§1)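 Female and male BALB/c nude mice, 5-6 weeks old, carried A431-CCK2R and A431-mock xenografts in opposite flanks (2×10⁶ cells each). Tumours grew for ~14 days to ~0.2 g. Kit-prepared ¹⁷⁷Lu-peptide, 1 MBq (20 pmol; 50 GBq/µmol), was injected into the tail vein. Groups of five were killed at 30 min, 4 h, 1 d, 2 d, 3 d and 7 d; dissected tissues were gamma-counted and expressed as % IA/g.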

[4] = molecular target: T1, A431-CCK2R cell line expressing the human CCK2R (Homo sapiens, UniProt P32239); assay: Cell uptake; type: cell-based; settings: A431-CCK2R cells, 2 h incubation, 0.4 nM
T1 sequence (P32239 1-447): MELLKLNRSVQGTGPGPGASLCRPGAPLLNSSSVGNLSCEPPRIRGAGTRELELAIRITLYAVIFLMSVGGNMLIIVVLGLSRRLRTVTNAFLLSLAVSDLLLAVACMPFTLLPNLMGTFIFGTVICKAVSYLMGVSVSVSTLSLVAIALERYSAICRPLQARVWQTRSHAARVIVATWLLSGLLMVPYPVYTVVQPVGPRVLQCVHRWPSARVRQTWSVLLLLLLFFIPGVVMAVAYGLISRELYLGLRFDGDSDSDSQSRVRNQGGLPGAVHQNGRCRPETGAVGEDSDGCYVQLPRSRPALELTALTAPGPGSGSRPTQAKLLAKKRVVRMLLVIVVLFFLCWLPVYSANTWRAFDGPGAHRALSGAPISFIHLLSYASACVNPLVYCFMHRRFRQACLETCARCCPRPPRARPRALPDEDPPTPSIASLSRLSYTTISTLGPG
Procedure, shortened: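 A431-CCK2R and A431-mock cells were cultured in DMEM with 10% FBS, penicillin/streptomycin/L-glutamine at 37°C, 5% CO₂. They were seeded at 1.0×10⁶ cells/well and grown 48 h to confluency. Peptides were labelled with ¹⁷⁷LuCl₃ (~50 GBq/µmol) in ascorbate buffer pH 5 with gentisic acid and L-Met, 80°C. Triplicate wells received ~100,000 cpm (0.4 nM) for 2 h. The internalized fraction was gamma-counted as % of total added.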

[5] = tested on: A431-CCK2R xenografts; assay: Biodistribution: uptake in receptor-positive tumour xenograft; type: in vivo, BALB/c nude mice; settings: 30 min p.i.
Procedure, shortened: as §1

[6] = Chemical stability in phosphate buffered saline; type: physicochemical; settings: PBS at RT, up to/after 4 h incubation
Procedure, shortened: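 ¹⁷⁷Lu-labelled peptide (120 pmol/mL) was kept in phosphate buffered saline at room temperature. Aliquots were taken at intervals up to […] and analysed by HPLC for percentage intact radiopeptide relative to post-labelling radiochemical purity.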

[7] = tested on: A431-mock xenografts; assay: Experimental radionuclide therapy, receptor-negative tumour growth; type: in vivo, BALB/c nude mice; settings: for mean SGR A431-mock: single i.v. treatment
[8] = type: physicochemical
Procedure, shortened: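 Labelling used ~2 GBq ¹⁷⁷LuCl₃ in 1 mL dilute HCl, heated at 80°C for 15-25 min. Kits were stored up to 6 months; labelled product was held up to 48 h at room temperature or −20°C. Radiochemical purity was measured by RP-HPLC.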

[9] = tested on: A431-CCK2R xenografts; assay: Experimental radionuclide therapy, receptor-positive tumour growth; type: in vivo, BALB/c nude mice; settings: for mean SGR A431-CCK2R: single i.v. treatment; for TVDT increase by a factor in comparison to the control group: A431-CCK2R tumours
[10] = Medullary toxicity: white blood cell and platelet counts; type: in vivo, BALB/c nude mice
Procedure, shortened: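 Double-xenografted nude mice were dosed as in the therapy study (saline, 15 or 30 MBq i.v.), n=5. Weekly, 0.1 mL venous blood was drawn from the superficial temporal vein by lancet, up to eight samples per animal. White blood cells and platelets were counted on an automatic haematology analyser. Counts were expressed relative to basal values (week −2 = inoculation; week 0 = treatment).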

[11] = 15 MBq group, week 0 (week of treatment)
[12] = 15 MBq group, week -2 (cell inoculation)
[13] = 30 MBq group, week 0 (week of treatment)
[14] = 30 MBq group, week -2 (cell inoculation)
[15] = 15 MBq, one week after treatment

CSCC[C@H](NC(=O)[C@H](Cc1c[nH]c2ccccc12)NC(=O)[C@H]1CCCCNC(=O)[C@H](NC(=O)CN2CCN(CC(=O)O)CCN(CC(=O)O)CCN(CC(=O)O)CC2)CCC(=O)N[C@@H](C)C(=O)N[C@@H](Cc2ccc(O)cc2)C(=O)N1)C(=O)N[C@@H](CC(=O)O)C(=O)N[C@@H](Cc1ccccc1)C(N)=O [^177Lu-DOTA-cyclo-MG1, metal not drawn]
half-life [1]: 30.1 h
Creatinine (reference value 0.1-0.5) [2, 11]: 0.3 ± 0.2 mg/dL
Urea (reference value 17-38) [2, 11]: 26 ± 2 mmol/L
Creatinine (reference value 0.1-0.5) ([2]; 15 MBq group, week 1): 0.2 ± 0.1 mg/dL
Urea (reference value 17-38) ([2]; 15 MBq group, week 1): 32 ± 3 mmol/L
Creatinine (reference value 0.1-0.5) ([2]; 15 MBq group, week 2): 0.3 ± 0.1 mg/dL
Urea (reference value 17-38) ([2]; 15 MBq group, week 2): 33 ± 2 mmol/L
Creatinine (reference value 0.1-0.5) ([2]; 15 MBq group, week 3): 0.3 ± 0.2 mg/dL
Creatinine (reference value 0.1-0.5) ([2]; 15 MBq group, week 4): 0.5 ± 0.1 mg/dL
Creatinine (reference value 0.1-0.5) ([2]; 15 MBq group, week 5): 0.7 mg/dL
Creatinine (reference value 0.1-0.5) ([2]; 15 MBq group, week -1): 0.2 ± 0.1 mg/dL
Urea (reference value 17-38) ([2]; 15 MBq group, week -1): 33 ± 4 mmol/L
Creatinine (reference value 0.1-0.5) [2, 12]: 0.2 ± 0.1 mg/dL
Urea (reference value 17-38) [2, 12]: 31 ± 3 mmol/L
urea above the upper limit of the reference value ([2]; 15 MBq, beginning from week 3 after treatment): 39 to 48 mmol/L
Creatinine (reference value 0.1-0.5) [2, 13]: 0.3 ± 0.2 mg/dL
Urea (reference value 17-38) [2, 13]: 32 ± 5 mmol/L
Creatinine (reference value 0.1-0.5) ([2]; 30 MBq group, week 1): 0.3 ± 0.1 mg/dL
Urea (reference value 17-38) ([2]; 30 MBq group, week 1): 29 ± 4 mmol/L
Creatinine (reference value 0.1-0.5) ([2]; 30 MBq group, week 2): 0.2 ± 0.1 mg/dL
Creatinine (reference value 0.1-0.5) ([2]; 30 MBq group, week 3): 0.5 ± 0.2 mg/dL
Creatinine (reference value 0.1-0.5) ([2]; 30 MBq group, week -1): 0.2 ± 0.1 mg/dL
Urea (reference value 17-38) ([2]; 30 MBq group, week -1): 28 ± 3 mmol/L
Creatinine (reference value 0.1-0.5) [2, 14]: 0.2 ± 0.1 mg/dL
Urea (reference value 17-38) [2, 14]: 27 ± 5 mmol/L
urea levels above the reference limit ([2]; 30 MBq, beginning from week 2 after treatment): 39 to 52 mmol/L
creatinine levels above the reference limit ([2]; 30 MBq, beginning from week 4 after treatment): 0.6 to 0.8 mg/dL
kidney uptake, maximal value [3]: 1.75 % IA/g
internalized radioligand fraction (% of total) [4]: 15.2±2.6%
maximal tumour uptake [5]: 5.18 % IA/g
RCP during incubation in PBS [6]: 86%
mean SGR A431-mock ([7]; 15 MBq group (0.6 nmol)): 0.065±0.006
mean SGR A431-mock ([7]; 30 MBq group (1.2 nmol)): 0.051±0.006
TVDT increase by a factor in comparison to the control group ([7]; A431-mock tumours, high activity group (30 MBq)): 1.5
improvement of RCP by freezer storage ([8]; -20°C versus RT): ~ 10%
degree of Met-oxidation ([8]; during storage of the kits): 3.8-6.1%
mean RCP for the different time points after storage of the kits ([8]; kit storage up to 6 months, n=4): 89.4±7.9%
RCP after preparation ([8]; kit-prepared, directly after preparation): 93.3±1.6%
RCP at 24 h after preparation ([8]; stored at RT): 89.8±2.8%
RCP up to 4 h after preparation ([8]; stored at RT): > 92%
mean SGR A431-CCK2R ([9]; 15 MBq group (0.6 nmol)): 0.046±0.002
mean SGR A431-CCK2R ([9]; 30 MBq group (1.2 nmol)): 0.031±0.006
TVDT increase by a factor in comparison to the control group ([9]; high activity group (30 MBq)): 2.6
TVDT increase by a factor in comparison to the control group ([9]; low activity group (15 MBq)): 1.8
reduction in PLT counts compared to the basal value [10, 15]: 51.2-52.8%
reduction in WBC counts compared to the basal value [10, 15]: 37.8-40.8%
PLT value ([10]; 15 MBq, week 2 after treatment, reference 558-1,454): 531±26 ×10^9/L
decline of PLT value compared to the basal value ([10]; 30 MBq, after treatment): 44.8-58.0%
reduction of WBC value compared to the basal value ([10]; 30 MBq, week 1 after treatment): 67.2-70.9%
PLT value below the reference values ([10]; 30 MBq, week 1 and 2 after treatment): 486-530 ×10^9/L
WBC value below the lower reference limit ([10]; 30 MBq, week 1 and 2 after treatment, reference 3.11-13.04): 2.17-2.94 ×10^9/L
